The target of series [1] is T1, Diacylglycerol O-acyltransferase 1 (Mus musculus, UniProt Q9Z2A7).
T1 sequence (Q9Z2A7 whole entry): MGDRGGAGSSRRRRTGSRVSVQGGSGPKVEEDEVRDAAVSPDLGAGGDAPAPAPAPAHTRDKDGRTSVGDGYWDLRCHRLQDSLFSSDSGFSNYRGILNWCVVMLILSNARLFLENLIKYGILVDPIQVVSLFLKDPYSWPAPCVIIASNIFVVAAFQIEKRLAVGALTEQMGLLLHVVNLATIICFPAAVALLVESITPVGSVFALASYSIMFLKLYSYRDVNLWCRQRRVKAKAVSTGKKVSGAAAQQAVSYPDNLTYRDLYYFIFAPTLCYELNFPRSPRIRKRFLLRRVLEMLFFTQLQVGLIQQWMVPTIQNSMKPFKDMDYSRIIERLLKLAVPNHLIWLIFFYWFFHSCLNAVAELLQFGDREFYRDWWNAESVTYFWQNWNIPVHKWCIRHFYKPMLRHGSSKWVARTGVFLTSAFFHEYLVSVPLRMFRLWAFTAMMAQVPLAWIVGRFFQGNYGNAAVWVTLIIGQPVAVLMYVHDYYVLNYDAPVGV
Nature of the series: Inhibition of mouse DGAT1.

Series [2] addresses T2, Diacylglycerol O-acyltransferase 1 (Homo sapiens, UniProt O75907).
T2 sequence (O75907 whole entry): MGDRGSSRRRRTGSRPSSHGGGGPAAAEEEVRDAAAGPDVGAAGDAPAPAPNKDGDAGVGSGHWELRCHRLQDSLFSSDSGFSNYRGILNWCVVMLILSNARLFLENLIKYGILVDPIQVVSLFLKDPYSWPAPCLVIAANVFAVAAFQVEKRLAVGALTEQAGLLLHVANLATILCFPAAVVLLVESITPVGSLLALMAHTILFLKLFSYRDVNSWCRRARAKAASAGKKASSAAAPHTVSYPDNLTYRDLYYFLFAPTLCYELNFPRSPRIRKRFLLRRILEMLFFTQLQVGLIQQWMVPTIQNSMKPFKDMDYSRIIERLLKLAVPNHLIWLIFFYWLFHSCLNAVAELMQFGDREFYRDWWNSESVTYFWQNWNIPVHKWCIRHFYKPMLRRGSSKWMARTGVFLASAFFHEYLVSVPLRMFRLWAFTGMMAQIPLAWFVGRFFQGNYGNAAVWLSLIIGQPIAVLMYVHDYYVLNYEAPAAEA
Nature of the series: Inhibition of human DGAT1.

A short description of series [3]: Lipophilicity, log D of the compound by HPLC analysis. The format is physicochemical.
The test system of another series is Mus musculus. Nature of the series: Reduction in triglyceride excursion in mouse at 10 mg/kg, po measured at 18 hrs by lipid tolerance test. Also noted: scale not given: the % may be the effect or the level left. The format is functional. In a few lines:
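Mouse lipid tolerance test. Oral dose of 10 mg/kg as a suspension in 0.5% methylcellulose; triglyceride reduction read at 18 h.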

On to `O=C(O)[C@H]1CC[C@H](Oc2ccc(-c3ccc(-c4nc5ccccc5[nH]4)cn3)cn2)CC1`, for which the concentration for half-maximal inhibition (IC50) was 12 nM in series [1] and 5.3 nM in series [2].
As for `O=C(O)[C@H]1CC[C@@H](Oc2ccc(-c3ccc(-c4nc5cc(F)c(F)cc5[nH]4)cn3)cn2)CC1`, the IC50 came out at 3.4 nM in series [1] and 1.4 nM in series [2]. In series [3], this compound yielded a pH-dependent lipophilicity (logD) of 1.28.
Compound `O=C(O)[C@H]1CC[C@H](Oc2ccc(-c3ccc(-c4nc5cc(C(F)(F)F)ccc5[nH]4)cn3)cn2)CC1` registered an Activity with Mus musculus of 84%. Also, the IC50 worked out at 4.4 nM in series [1] and 3 nM in series [2]. In series [3], this compound showed a log distribution coefficient (logD) of 1.72.
In the case of `N#Cc1ccc2nc(-c3ccc(-c4ccc(O[C@H]5CC[C@H](C(=O)O)CC5)nc4)nc3)[nH]c2c1`, the IC50 in series [1] turned out to be 96 nM; in series [2], 6 nM.
Regarding `O=C(O)C[C@H]1CC[C@H](c2ccc(-c3ccc(-c4nc5ccc(C(F)(F)F)cc5[nH]4)cn3)cc2)CC1`, the IC50 in series [1] was determined as 2.8 nM; in series [2] it was 3.5 nM. Moreover, the log distribution coefficient (logD) in series [3] is 1.97.
Turning to `O=C(O)[C@H]1CC[C@H](Oc2ccc(-c3ccc(-c4nc5cc(Cl)ccc5[nH]4)cn3)cn2)CC1`, in the series on Mus musculus, the Activity worked out at 83%. Also, the IC50 in series [1] is 4.2 nM; in series [2], 2 nM. The same compound registered a pH-dependent lipophilicity (logD) in series [3] of 1.43.
As to `O=C(O)C[C@H]1CC[C@H](c2ccc(-c3ccc(-c4nc5cc(Cl)ccc5[nH]4)cn3)cc2)CC1`, the IC50 in series [1] stood at 1 nM; in series [2] it was 1.1 nM. Besides, the logD in series [3] was found to be 1.8.
Turning to `CS(=O)(=O)c1ccc2nc(-c3ccc(-c4ccc(O[C@H]5CC[C@@H](C(=O)O)CC5)nc4)nc3)[nH]c2c1`, the IC50 in series [1] was 358 nM; in series [2] it was 101 nM.
On to `COc1ccc2[nH]c(-c3ccc(-c4ccc(O[C@H]5CC[C@@H](C(=O)O)CC5)nc4)nc3)nc2n1`, for which the IC50 in series [2] was determined as 11 nM.

The term IC50 denotes the concentration at which inhibition is half-maximal. What is called logD is lipophilicity at a set pH, counting ionised and neutral species.

(Values after ChEMBL document CHEMBL2407079, “Potent DGAT1 Inhibitors in the Benzimidazole Class with a Pyridyl-oxy-cyclohexanecarboxylic Acid Moiety” (ACS Med Chem Lett, 2013).)
